# Compound activity deposited in PubChem BioAssay by several laboratories.
# Shown are actives, neighbours in structure and some others; about 1.8% of the full set was active somewhere.
# ABHD4 inh: ABHD4 inhibitors, primary screen, biochemical, fluorescence polarization, mouse. (Lyso)-N-acylphosphatidylethanolamine lipase (Mus musculus), Q8VD66. inhibition, % at 8.92 µM. actives 0.54% (n = 370,000). purified mABHD4, FP-Rh probe fluorescence polarization;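 active = inhibition exceeding the mean over every tested compound plus 3 SD, cut at about 30% in these data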
#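 System: mouse ABHD4 enzyme, wild type / Medium: HEPES pH 7.0, NaCl, Pluronic buffer / Reagent: FP-Rh activity-based fluorescent probe / Control set: S159A mutant high control, sample median low control / Detection: fluorescence polarization with parallel and perpendicular emission, 525/598 nm / Schedule: 45 min + 60 min at 25 °C / Compound dosing: 8.92 µM, single dose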
# HTRA1 inhibitor: HTRA1 serine protease inhibitors, primary screen, biochemical, fluorescence polarization, HTS | Q92743 | recombinant HTRA1, FP-rhodamine activity-based probe | inhibition, % at 5.96 µM | actives 0.5% (n = 340,000) | AID 504803, 2011; in the data active = inhibition above about 36%
# ARNT-TACC3 inh: disruptors of ARNT/TACC3 protein interaction, primary screen, biochemical, AlphaScreen, single concentration. Transforming acidic coiled-coil-containing protein 3 (Homo sapiens), Q9Y6A5. AlphaScreen His-ARNT PAS-B/GST-TACC3 binding, luminescence; TACC3 fragment carries E629A point mutation. inhibition, % at 9.99 µM. actives 0.66% (n = 390,000). AID 623870, 2012;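 active = mean inhibition of replicates at least 50% and at least half of replicates each reaching 50%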
# TCR-CD3 inh: inhibitors of human TCR-CD3 interaction, primary screen, biochemical, fluorescence, TAMRA-labeled TCR probe; T-cell receptor (TCR); inhibition, % at 9.4 µM; actives 0.37% (n = 360,000); AID 651800, 2012; in the data active = inhibition above about 19%;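 also: recombinant mutant TCR 2C K166C tagged with TAMRA read by polarization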
# SIAE primary: human SIAE inhibitors, primary screen, biochemical, fluorescence polarization, FP-Rh probe, 1536-well HTS; SIAE FP-Rh probe binding; Sialate O-acetylesterase (Homo sapiens), Q9HAT2; actives 0.69% (n = 370,000); inhibition, % at 9.66 µM;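 active = inhibition above a cutoff: mean of compounds within the control limits plus 3 SD of those, cut at about 17% in these data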
# Target sequence (Q9HAT2 whole entry, looked up): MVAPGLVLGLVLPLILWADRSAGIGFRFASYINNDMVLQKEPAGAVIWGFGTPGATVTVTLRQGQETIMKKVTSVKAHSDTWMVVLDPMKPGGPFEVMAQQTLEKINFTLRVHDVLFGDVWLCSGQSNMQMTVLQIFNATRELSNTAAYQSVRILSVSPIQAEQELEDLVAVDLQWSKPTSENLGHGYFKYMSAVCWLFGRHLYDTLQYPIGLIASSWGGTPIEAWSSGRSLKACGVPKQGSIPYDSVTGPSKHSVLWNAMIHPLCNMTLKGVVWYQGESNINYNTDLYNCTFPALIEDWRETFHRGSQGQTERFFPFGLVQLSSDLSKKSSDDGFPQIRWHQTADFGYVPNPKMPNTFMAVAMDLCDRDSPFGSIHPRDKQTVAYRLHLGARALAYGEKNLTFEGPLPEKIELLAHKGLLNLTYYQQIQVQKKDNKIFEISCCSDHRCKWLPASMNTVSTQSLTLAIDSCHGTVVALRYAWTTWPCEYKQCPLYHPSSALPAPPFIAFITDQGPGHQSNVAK
# Hits are given with their value; . = inactive; / = not tested or not shown.
SMILES,ABHD4 inh,HTRA1 inhibitor,ARNT-TACC3 inh,TCR-CD3 inh,SIAE primary
C[C@@H]1CN([C@@H](C)CO)C(=O)c2c(c3ccccc3n2C)-c2ccccc2CO[C@H]1CN(C)S(=O)(=O)c1ccccc1F,/,/,.,/,/
CC(C)(C)[S@@](=O)N1Cc2cc(C(=O)NCCN3CCCC3)nc(-c3cccc(-c4cccc(C#N)c4)c3)c2[C@H]1CCO,/,/,.,/,/
CN(C)c1nc2c(N)ncnc2n1C1OC(CO)C(O)C1O (stereo unspecified),.,.,.,.,.
CCN(CC)S(=O)(=O)c1ccc(N/N=C/c2ccc(O)cc2O)nc1,.,.,46.1,.,.
COc1cccc(NC(=S)Nc2ccc(F)cc2)c1,.,.,.,.,.
C[C@H](CO)N1C[C@H](C)[C@H](CN(C)C(=O)Cc2ccccn2)Oc2ncc(C#C[C@@H](C)O)cc2C1=O,/,/,.,/,/
Cc1ccccc1N=Cc1ccc[nH]1,.,.,.,.,.
O=C(C[C@H]1CC[C@H]2[C@@H](COC[C@H](O)CN2Cc2ccc(Cl)cc2)O1)NCCc1ccccc1,/,/,.,/,/
O=C(c1ccccn1)N1CC[C@@H]2[C@@H](CO)Nc3ccc(Br)cc3[C@@H]21,/,/,.,/,/
O=C(Nc1nnc(-c2ccco2)o1)c1cccc(N2C(=O)CCC2=O)c1,.,.,49,.,.
NC(=S)c1cc2ccc(O)cc2oc1=O,.,.,.,.,.
COCc1nnc(NC(=O)c2ccc(S(=O)(=O)N3CCOCC3)cc2)o1,.,.,45,.,.
CC(C)CC#Cc1ccc2c(c1)O[C@H](CN(C)CC1CC1)[C@H](C)CN([C@H](C)CO)S2(=O)=O,/,/,.,/,/
Cc1ccc2c(c1)c1nnc(SCC(=O)N3CCCc4ccccc43)nc1n2CC(=O)O,.,.,67,.,.
O=C1C2C=C(Br)[C@H](C[C@@H]2OCCCCCCO)[C@@]12CO2,/,/,.,/,/
O=C(Nn1cc(C(=O)Nc2ccc(F)cc2F)c2ccccc2c1=O)c1cnccn1,.,.,65,.,.
C/C(=N\NC(=O)c1ccccc1)c1cc2cc([N+](=O)[O-])ccc2oc1=O,.,.,76.9,.,.
CN1CCN(C(=O)Cn2c(=O)oc3cc(S(=O)(=O)NCc4ccccc4)ccc32)CC1,.,.,.,.,25
Cc1nc(N/N=C/c2cccc(F)c2)cc(N2CCOCC2)n1,.,.,.,.,.
O=C(c1ccccn1)N1C[C@@H]2[C@H](c3ccccc31)[C@@H](CO)N2C(=O)C1CC1,/,/,.,/,/
CCCC(O)(c1ccc(Cl)cc1)C(CN1CCOCC1)c1ccccc1 (stereo unspecified),.,.,45.7,.,.
Cc1ccc(S(=O)(=O)N[C@H]2CC[C@H](CCn3cc(-c4ccccc4F)nn3)O[C@@H]2CO)cc1,/,/,.,/,/
COc1cnc(-c2ccccn2)nc1N(C)C,.,.,74,.,.
CCC(=O)OC1(C)C(=O)C=C2C=C(c3ccsc3)OC=C2C1=O (stereo unspecified),/,48,/,/,/
Oc1ccccc1-c1nnc(COc2ccccc2)o1,.,.,/,34,.
SMILES,ABHD4 inh,HTRA1 inhibitor,ARNT-TACC3 inh,TCR-CD3 inh,SIAE primary
O=S(=O)(Nc1cccc2ncccc12)c1cccs1,/,.,58,/,/
C=CC[C@]1(C(=O)NCc2ccccc2)COC(c2ccc(OCCCO)cc2)=N1,/,/,.,/,/
COC(=O)C[C@H]1CC[C@@H]2[C@@H](COc3ccc(NC(=O)Nc4c(C)noc4C)cc3C(=O)N2C)O1,/,/,.,/,/
Cc1cccc(NC(=O)CCC(=O)N/N=C/c2ccc(O)cc2O)c1,.,.,60,.,.
CO[C@@H]1CN(C)C(=O)c2cc(NC(=O)Nc3ccccc3F)ccc2OC[C@@H](C)N(CC2CC2)C[C@H]1C,/,/,.,/,/
CCn1cc(C(=O)O)c(=O)c2cnc(N3CCN(C(=S)NC(=O)c4ccc(OC)cc4)CC3)nc21,.,.,.,.,17.4
COc1ccc(/C=N/Nc2nnc(C)n2N)cc1OC,.,.,54,.,.
C(=NN=Cc1c[nH]c2ccccc12)c1c[nH]c2ccccc12,.,.,/,.,.
COc1cccc(NC(=O)CSc2nn3c(=O)c(C)nnc3s2)c1,.,.,67,.,.
O=C(NC1CCCC1)[C@H]1[C@H](CO)[C@H]2Cn3c(cccc3=O)[C@@H]1N2Cc1cc(F)ccc1F,/,/,.,/,/
CC1(OC(=O)c2cccs2)C(=O)C=C2C=C3CCCN3C=C2C1=O (stereo unspecified),/,.,8.4,/,/
O=C(NC(=S)Nc1ccc(N2CCOCC2)cc1)c1ccco1,.,.,.,.,.
CCc1nnc(NC(=O)c2ccc(OC)cc2OC)s1,.,.,.,.,.
Cc1cccc(Oc2coc3cc(OC(=O)c4cccs4)ccc3c2=O)c1,.,69,.,.,.
C[C@@H]1CCCCO[C@@H](CN(C)Cc2ccc3c(c2)OCO3)[C@H](C)CN([C@H](C)CO)C(=O)c2cc(N(C)C)ccc2O1,/,/,.,/,/
CCN(CC)C(=O)c1sc2nc(-c3ccccn3)[nH]c(=O)c2c1C,.,.,61,.,.
O=C(N/N=C/c1c(Cl)cccc1Cl)c1cccc(F)c1,/,.,.,/,/
C[C@@H]1CCCCO[C@@H](CN(C)C(=O)c2ccccc2)[C@H](C)CN([C@H](C)CO)C(=O)c2cc(NS(=O)(=O)c3ccc(Cl)cc3)ccc2O1,/,/,.,/,/
CN1CCN(C(c2cccnc2)c2ccc3cccnc3c2O)CC1 (stereo unspecified),/,.,68,/,/
Cn1cnc(S(=O)(=O)N2C[C@H](O)COC[C@H]3O[C@H](CC(=O)NC4CCC4)CC[C@@H]32)c1,/,/,.,/,/
C[C@H](CO)N1C[C@H](C)[C@@H](CN(C)Cc2ccc(Oc3ccccc3)cc2)Oc2ccc(NC(=O)Nc3cccc4ccccc34)cc2CC1=O,/,/,76,/,/
O=C(Cc1cccc2ccccc12)Nc1ccc(-c2cc3ccccc3oc2=O)cc1,.,.,/,38.0,.
OC(COCc1ccccc1)CN1CCc2ccccc2C1 (stereo unspecified),.,.,.,.,.
O=S(=O)(c1ccc(Cl)c(NC(=S)N/N=C/c2c(F)cccc2F)c1)N1CCOCC1,.,.,/,.,.
Cc1ccc(C)c(N2C(=N)S/C(=C\c3ccc(-c4ccccc4C(=O)O)o3)C2=O)c1,34,.,.,.,.
COc1cc(/C=N\NC(=O)CC#N)ccc1OC/C=C/c1ccccc1,.,.,68.7,.,.
